Test results from paper PMC4641816 (Journal of biomolecular screening, 2014).
Like-named read-outs stand apart in the source and are kept apart here.

What was measured:
recombinant CTSL1 = recombinant CTSL1 (Fasciola hepatica, UniProt Q7JNQ9); experiment: Cathepsin L1; assay type: biochemical
[1] = target: PfM18AAP extracts (soluble freeze-thaw extracts of parasites) (Plasmodium falciparum, UniProt Q8I2J3); experiment: Malaria cell lysate assay; assay type: biochemical; details: at ≤5μM
Summary of the method: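 Human erythrocytes infected in vitro were washed in PBS and parasites released with saponin. Three freeze-thaw cycles followed and supernatant extracts were kept. Extracts were incubated with test compound plus CoCl2 and aminoacyl-NHMec substrate (given as both H-Glu- and H-Asp-NHMec). Decreased fluorescence from substrate cleavage was taken as inhibition. Vehicle and background controls were included.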

[2] = tested on: P. falciparum infected red blood cells; experiment: Parasite growth assay; assay type: cell-based, Plasmodium falciparum; details: 10 μM test concentration
Summary of the method: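 Asexual erythrocytic-stage P. falciparum in infected RBCs was incubated with test compound at 10 µM in hypoxanthine-free medium, then 3H-hypoxanthine was added. 3H incorporation was measured after 48 h; reduced incorporation was scored as inhibition. Each plate held vehicle and uninfected-RBC background controls (DMSO ≤1%).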

[3] = target: T1, purified recombinant PfM18AAP (Plasmodium falciparum, UniProt Q8I2J3); experiment: Ki determination and mode of inhibition; assay type: biochemical; details: for mode of inhibition of PfM18AAP: comparison of fits, Lineweaver-Burk plots
T1 sequence (Q8I2J3 1-570): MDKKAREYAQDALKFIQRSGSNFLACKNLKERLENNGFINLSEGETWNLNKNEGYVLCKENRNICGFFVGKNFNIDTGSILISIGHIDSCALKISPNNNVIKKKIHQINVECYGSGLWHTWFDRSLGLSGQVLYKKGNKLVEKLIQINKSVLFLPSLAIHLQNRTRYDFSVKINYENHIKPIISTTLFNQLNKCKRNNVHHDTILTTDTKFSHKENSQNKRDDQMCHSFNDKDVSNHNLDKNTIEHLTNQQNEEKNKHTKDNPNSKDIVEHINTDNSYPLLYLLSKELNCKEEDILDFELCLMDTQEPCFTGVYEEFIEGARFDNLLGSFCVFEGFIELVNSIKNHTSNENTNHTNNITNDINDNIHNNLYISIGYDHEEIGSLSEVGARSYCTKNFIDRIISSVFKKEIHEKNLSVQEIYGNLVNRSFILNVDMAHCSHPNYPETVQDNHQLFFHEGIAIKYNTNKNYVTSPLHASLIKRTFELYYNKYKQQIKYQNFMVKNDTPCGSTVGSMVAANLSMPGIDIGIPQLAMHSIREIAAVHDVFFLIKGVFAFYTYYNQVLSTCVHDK

[4] = previous primary screens at SRIMSC; ref PubChem AIDs 1859, 1931, 651959; cited from earlier work
mammalian cytotoxicity = details: previous primary screens, where tested; ref PubChem AIDs 1486, 1825; cited from earlier work
bacterial viability = details: previous primary screens, where tested; ref PubChem AIDs 449731, 651606; cited from earlier work
serotonin receptor = details: previous primary screens; ref PubChem AIDs 612 and 504916; cited from earlier work
PfM18AAP = details: cited from earlier work

| SMILES | mode of inhibition of PfM18AAP [3] | activity in similarly formatted enzymatic inhibition assays [4] | activity in mammalian cytotoxicity screens (mammalian cytotoxicity) | activity in bacterial viability screens (bacterial viability) | activity in cell-based screens at SRIMSC (serotonin receptor screens) (serotonin receptor) | effect of metal ion on PfM18AAP activity (PfM18AAP) | further results |
| --- | --- | --- | --- | --- | --- | --- | --- |
| CN1CCc2cccc3c2[C@@H]1Cc1ccc(O)c(O)c1-3.Cl.O [CID 6852389, (S)-(+)-Apomorphine hydrochloride hydrate] | non-competitive | devoid of activity | inactive | inactive | inactive in all cell-based screens tested at the SRIMSC, except for two serotonin receptor screens | – | IC50 (recombinant CTSL1; read-out: IC50 in CTSL1 titration experiments, 10 point titration, triplicate): > 59.6 µM; efficacy in P. falciparum lysate assay [1]: 84%; inhibition in 3H hypoxanthine incorporation assay [2]: 87%; Ki ([3]; read-out: Ki (non-linear regression), powder samples, substrate Glu-NHMec): 3.39 ± 0.36 µM |
| Oc1ccc(CCNc2c3ccccc3nc3ccccc23)cc1O [CID 23724194, 4-[2-(acridin-9-ylamino)ethyl]benzene-1,2-diol] | non-competitive | devoid of activity | inactive | inactive | inactive in all cell-based screens tested at the SRIMSC, except for two serotonin receptor screens | – | IC50 (recombinant CTSL1): > 59.6 µM; Ki [3]: 1.35 ± 0.15 µM |
| C[C@H](NC(=O)[C@H](Cc1ccccc1)NC(=O)OCc1ccccc1)C(=O)C=[N+]=[N-] [Z-Phe-Ala diazomethylketone, Z-Phe-Ala-diazomethylketone, reference compound] | – | – | – | – | – | – | IC50 (recombinant CTSL1; read-out: IC50 of positive control in CTSL1 HTS assay, average, N=22 plates): 0.0155 µM |
| [Cl-].[Cl-].[Zn+2] [Zn(II), ZnCl2, reference compound] | – | – | – | – | – | – | concentration at which PfM18AAP is inhibited (PfM18AAP): > 1 mM |
| [Cl-].[Cl-].[Co+2] [cobalt] | – | – | – | – | – | enhanced | – |
| [Mn+2] [manganese] | – | – | – | – | – | enhanced | – |
